# According to article PMC2643122 (Molecular Microbiology, 2008):
# “Also recorded” adds a separate entry of the source. Where no end group is shown, it is not given here.
# How the values were obtained:
# [1] = test system: DnaK; details: 2001, cited from earlier work; for binding by bacterial DnaK related to uptake and killing: ref Kragol et al.
# [2] = test system: Candida albicans; details: cited from earlier work
# [3] = ref Li et al., 2006; cited from earlier work
# [4] = test system: C. albicans; assay: Candidacidal assay of Hst 5; format: cell-based, Candida albicans
# Method in brief: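 Strains (integrated at RP10 in ssa2Δ background) grown overnight in YPD with uridine 50 μg ml−1 at 30°C, washed twice in 10 mM NaPB, resuspended to 10^6 cells ml−1. Exposed to 15 μM Hst 5, 1 h, 30°C, 250 r.p.m. Diluted, 500 cells plated on YPD agar, 48 h room temperature. Percent death versus buffer-only cells. Three independent transformants per mutant; each assay repeated ≥3 times.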
# [5] = molecular target: T1, rSsa2p (Candida albicans, UniProt P46587); assay: FPLC gel filtration determination of dissociation constants; format: binding
# [6] = test system: human tissues; details: discussion statement without its own reference; cited from earlier work
# [7] = test system: C. albicans Ssa2p; details: ref Li et al., 2006; cited from earlier work
# [8] = molecular target: T1, rSsa2p; assay: Limited thermolysin proteolysis of cross-linked rSsa2p–BHst 5 complexes; format: binding; details: thermolysin 5 μg ml^−1, 30°C, 1 h; silver-stained 15% SDS-PAGE
# [9] = test system: yeast cells; details: ref Koshlukova et al., 2000; Vylkova et al., 2007; cited from earlier work
# [10] = test system: C. albicans; assay: Hst 5 translocation assay; format: cell-based, Candida albicans
# Method in brief: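 Early log-phase cells (1 × 10^8) were washed twice and suspended in 1 ml 10 mM NaPB, then given biotinylated Hst 5 (15 μM final) for 30 min at room temperature. Washed cells were pelleted at 3 300 g, 4°C, glass-bead disrupted and spun 15 700 g, 10 min. Cytosolic protein (10 μg) was separated by 16% Tricine SDS-PAGE, blotted with streptavidin-HRP, detected by ECL and quantified densitometrically. Means ± standard errors of triplicate independent assays.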
# T1 sequence (P46587 whole entry): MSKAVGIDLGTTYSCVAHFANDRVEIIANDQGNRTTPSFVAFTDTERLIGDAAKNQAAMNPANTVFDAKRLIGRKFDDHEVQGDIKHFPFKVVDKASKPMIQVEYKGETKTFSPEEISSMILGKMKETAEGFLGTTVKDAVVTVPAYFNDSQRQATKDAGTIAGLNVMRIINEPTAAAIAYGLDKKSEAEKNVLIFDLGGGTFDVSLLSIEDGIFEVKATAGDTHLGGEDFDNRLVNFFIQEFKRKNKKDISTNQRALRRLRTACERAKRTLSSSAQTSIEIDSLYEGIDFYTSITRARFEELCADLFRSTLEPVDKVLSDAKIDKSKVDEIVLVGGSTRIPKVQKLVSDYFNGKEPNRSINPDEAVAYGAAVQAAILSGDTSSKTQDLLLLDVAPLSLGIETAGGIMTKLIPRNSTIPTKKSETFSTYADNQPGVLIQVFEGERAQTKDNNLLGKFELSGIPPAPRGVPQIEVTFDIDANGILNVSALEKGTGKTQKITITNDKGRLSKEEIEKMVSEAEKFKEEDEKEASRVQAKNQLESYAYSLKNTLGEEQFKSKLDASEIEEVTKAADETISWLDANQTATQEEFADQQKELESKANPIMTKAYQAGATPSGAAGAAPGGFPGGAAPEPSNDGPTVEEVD
compound,measurement,setting,value
"pyrrhocoricin: cationic antimicrobial peptide (VDKGSYLPRPTPPRPIYNRN; ends and bridges not checked; UniProt P37362 1-20, looked up)",binding by bacterial DnaK related to uptake and killing,[1],shown to be related to their intracellular uptake and killing functions
same,probable interaction site on DnaK,"[1]; ref Otvos et al., 2000, Kragol et al.",C-terminal variable region of the lid domain outside the conventional peptide binding region
"drosocin: cationic antimicrobial peptide (GKPRPYSPRPTSHPRPIRV; ends and bridges not checked; UniProt P36193 22-40, looked up)",binding by bacterial DnaK related to uptake and killing,[1],shown to be related to their intracellular uptake and killing functions
human β defensin 2,killing of candidal cells via uptake mechanism involving Ssa proteins,"[2]; ref Vylkova et al., 2006",can kill candidal cells
"C[C@H](NC(=O)[C@H](Cc1cnc[nH]1)NC(=O)[C@H](CO)NC(=O)[C@@H](N)CC(=O)O)C(=O)N[C@@H](CCCCN)C(=O)N[C@@H](CCCNC(=N)N)C(=O)N[C@@H](Cc1cnc[nH]1)C(=O)N[C@@H](Cc1cnc[nH]1)C(=O)NCC(=O)N[C@@H](Cc1ccc(O)cc1)C(=O)N[C@@H](CCCCN)C(=O)N[C@@H](CCCNC(=N)N)C(=O)N[C@@H](CCCCN)C(=O)N[C@@H](Cc1ccccc1)C(=O)N[C@@H](Cc1cnc[nH]1)C(=O)N[C@@H](CCC(=O)O)C(=O)N[C@@H](CCCCN)C(=O)N[C@@H](Cc1cnc[nH]1)C(=O)N[C@@H](Cc1cnc[nH]1)C(=O)N[C@@H](CO)C(=O)N[C@@H](Cc1cnc[nH]1)C(=O)N[C@@H](CCCNC(=N)N)C(=O)NCC(=O)N[C@@H](Cc1ccc(O)cc1)C(=O)O [Hst 5, Histatin 5]",self-aggregation,[3],high propensity for self-aggregation
same,"reduction in cellular killing, Ssa2 150−156 mutant strain","[4]; P1 mutant Ssa2(150−156A3) as printed, 15 μM Hst 5, 1 h at 30°C",approximately 20%
same,"loss of killing function, Ssa2(150−156A4) strain","[4]; P1 mutant, result in words, 15 μM Hst 5, 1 h at 30°C",mild to moderate loss of function
same,"killing, Ssa2(334−338A3) strain","[4]; T2 mutant with defective cell wall secretion of Ssa2p, 15 μM Hst 5, 1 h at 30°C",reduced Hst 5 translocation and killing to levels of the ssa2Δ knockout; also recorded: significant loss of cytotoxic and transport functions
same,"killing, Ssa2(131−135A3) strain","[4]; downstream T1 mutant, 15 μM Hst 5, 1 h at 30°C","reduced, but did not prevent Hst 5 killing and intracellular uptake; also recorded: mild to moderate loss of function"
same,effect of mutations within Ssa2(342–355) on killing,"[4]; spot 32 region, data not shown",did not alter Hst 5 killing or translocation
same,resistance of SSA1 knockouts to Hst 5,"[2]; SSA1 knockout, ref Li et al., 2006",only mildly resistant
same,intracellular uptake and killing in C. albicans SSA2 deletion mutants,"[2]; SSA2 deletion, ref Li et al., 2006",significantly reduced
same,fungicidal activity for Candida albicans and other fungal pathogens,"[2]; associated with oral candidiasis, background statement without its own reference",strongly fungicidal
same,inhibition of Hst 5 killing by drugs blocking endocytosis,"[2]; pre-treatment of cells, ref Zhu et al., 2006",inhibited by pre-treatment of cells with drugs blocking endocytosis
same,salt sensitivity,"[2]; ref Dong et al., 2003, Jang et al., 2008",salt sensitive
same,competition for nucleotide binding sites in Ssa2p,[5]; gel filtration with ATP or ADP,does not compete for nucleotide binding sites in Ssa2p
same,fold improvement of binding affinity by nucleotides,"[5]; presence of nucleotides, gel filtration",10 -fold
same,toxicity to human tissues,[6],without being toxic to human tissues
same,association with Ssa2p compared with Ssa1p,[7],stronger association
same,effect of binding on thermolysin digestion sites of rSsa2p,[8],substantially alters available thermolysin digestion sites exposed for enzymatic cleavage
same,selective leakage of intracellular ions and ATP,[9],induces selective leakage of intracellular ions and ATP from yeast cells
same,time course of translocation,"[10]; BHst 5 15 μM, NaPB, room temperature",Translocation happens very rapidly following only 5 min incubation; also recorded: the majority of Hst 5 is translocated intracellularly after 30 min
same,"reduction in Hst 5 translocation, Ssa2 150−156 mutant strain","[10]; P1 mutant Ssa2(150−156A3) as printed, BHst 5 15 μM",approximately 20%
same,"intracellular translocation, Ssa2(334−338A3) strain","[10]; T2 mutant with defective cell wall secretion of Ssa2p, BHst 5 15 μM",reduced Hst 5 translocation and killing to levels of the ssa2Δ knockout
same,"intracellular translocation, Ssa2(131−135A3) strain","[10]; downstream T1 mutant, BHst 5 15 μM","reduced, but did not prevent Hst 5 killing and intracellular uptake"
same,effect of mutations within Ssa2(342–355) on translocation,"[10]; spot 32 region, data not shown",did not alter Hst 5 killing or translocation
same,uptake in Ssa2p deletion mutants,[10]; ssa2Δ,reduced but measurable uptake
